Data as given in ChEMBL document CHEMBL4715736, “Identification of anticancer agents based on the thieno[2,3-b]pyridine and 1H-pyrazole molecular scaffolds” (2016).

Legend:
Assay type in all cases: functional
COLO 205 [1] = test: Growth inhibition of human COLO 205 cells assessed as cell growth at 0.1 uM incubated for 48 hrs by sulforhodamine B assay relative to control; conditions: read-out: Activity
Summary of the method: (§1)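 NCI Developmental Therapeutics Program NCI60 panel. Compounds that were active in the 10 µM one-dose screen went on to dose–response testing. Growth at each concentration is expressed relative to untreated control (100%). GI50 (concentration giving 50% of maximal inhibition of proliferation) and TGI (concentration giving total growth inhibition) were derived from the curves.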

K562 [2] = test: Growth inhibition of human K562 cells assessed as cell growth at 0.1 uM incubated for 48 hrs by sulforhodamine B assay relative to control; conditions: read-out: Activity
SNB-19 [3] = test: Growth inhibition of human SNB-19 cells assessed as cell growth at 1 uM incubated for 48 hrs by sulforhodamine B assay relative to control; conditions: read-out: Activity
Malme-3M = test: Growth inhibition of human Malme-3M cells assessed as cell growth at 0.01 uM incubated for 48 hrs by sulforhodamine B assay relative to control; conditions: read-out: Activity
MDA-MB-435 [4] = test: Growth inhibition of human MDA-MB-435 cells incubated for 48 hrs by sulforhodamine B assay; conditions: for CC50: read-out: LC50 (the source's name)
Summary of the method: (§2)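 NCI60 panel at the NCI Developmental Therapeutics Program. Only compounds active in the 10 µM screen went to dose-response testing. GI50, the concentration giving 50% of maximal inhibition of proliferation, and TGI, the concentration giving total growth inhibition, were derived from the dose-response curves.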

IGROV-1 = test: Growth inhibition of human IGROV-1 cells assessed as cell growth at 0.1 uM incubated for 48 hrs by sulforhodamine B assay relative to control; conditions: read-out: Activity
TK-10 = test: Growth inhibition of human TK-10 cells assessed as cell growth at 1 uM incubated for 48 hrs by sulforhodamine B assay relative to control; conditions: read-out: Activity
SK-OV-3 [5] = test: Growth inhibition of human SK-OV-3 cells assessed as cell growth at 0.1 uM incubated for 48 hrs by sulforhodamine B assay relative to control; conditions: read-out: Activity
Hs-578T = test: Growth inhibition of human Hs-578T cells incubated for 48 hrs by sulforhodamine B assay; conditions: for CC50: read-out: LC50 (the source's name); summary of the method: as §2
MDA-MB-435 [6] = test: Growth inhibition of human MDA-MB-435 cells assessed as cell growth at 1 uM incubated for 48 hrs by sulforhodamine B assay relative to control; conditions: read-out: Activity
SK-OV-3 [7] = test: Growth inhibition of human SK-OV-3 cells assessed as cell growth at 100 uM incubated for 48 hrs by sulforhodamine B assay relative to control; conditions: read-out: Activity
K562 [8] = test: Growth inhibition of human K562 cells assessed as cell growth at 0.01 uM incubated for 48 hrs by sulforhodamine B assay relative to control; conditions: read-out: Activity
SN12C [9] = test: Growth inhibition of human SN12C cells assessed as cell growth at 1 uM incubated for 48 hrs by sulforhodamine B assay relative to control; conditions: read-out: Activity
CCRF-CEM = test: Growth inhibition of human CCRF-CEM cells incubated for 48 hrs by sulforhodamine B assay; summary of the method: as §1
SF-268 = test: Growth inhibition of human SF-268 cells assessed as cell growth at 0.01 uM incubated for 48 hrs by sulforhodamine B assay relative to control; conditions: read-out: Activity
SN12C [10] = test: Growth inhibition of human SN12C cells assessed as cell growth at 0.01 uM incubated for 48 hrs by sulforhodamine B assay relative to control; conditions: read-out: Activity
ACHN [11] = test: Growth inhibition of human ACHN cells incubated for 48 hrs by sulforhodamine B assay; conditions: for CC50: read-out: LC50 (the source's name); summary of the method: as §1
UACC-62 [12] = test: Growth inhibition of human UACC-62 cells assessed as cell growth at 0.1 uM incubated for 48 hrs by sulforhodamine B assay relative to control; conditions: read-out: Activity
HOP-62 = test: Growth inhibition of human HOP-62 cells assessed as cell growth at 100 uM incubated for 48 hrs by sulforhodamine B assay relative to control; conditions: read-out: Activity
MOLT-4 = test: Growth inhibition of human MOLT-4 cells incubated for 48 hrs by sulforhodamine B assay; conditions: for CC50: read-out: LC50 (the source's name); summary of the method: as §2
PC-3 = test: Growth inhibition of human PC-3 cells assessed as cell growth at 1 uM incubated for 48 hrs by sulforhodamine B assay relative to control; conditions: read-out: Activity
HCC 2998 = test: Growth inhibition of human HCC 2998 cells assessed as cell growth at 0.1 uM incubated for 48 hrs by sulforhodamine B assay relative to control; conditions: read-out: Activity; summary of the method: as §1
NCI-H460 = test: Growth inhibition of human NCI-H460 cells assessed as cell growth at 0.01 uM incubated for 48 hrs by sulforhodamine B assay relative to control; conditions: read-out: Activity
SNB-19 [13] = test: Growth inhibition of human SNB-19 cells assessed as cell growth at 100 uM incubated for 48 hrs by sulforhodamine B assay relative to control; conditions: read-out: Activity
ACHN [14] = test: Growth inhibition of human ACHN cells assessed as cell growth at 0.01 uM incubated for 48 hrs by sulforhodamine B assay relative to control; conditions: read-out: Activity
HCT-116 [15] = test: Growth inhibition of human HCT-116 cells incubated for 48 hrs by sulforhodamine B assay; summary of the method: as §2
UACC-257 = test: Growth inhibition of human UACC-257 cells assessed as cell growth at 1 uM incubated for 48 hrs by sulforhodamine B assay relative to control; conditions: read-out: Activity
OVCAR-3 = test: Growth inhibition of human OVCAR-3 cells incubated for 48 hrs by sulforhodamine B assay; conditions: for CC50: read-out: LC50 (the source's name)
Summary of the method: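 NCI DTP 60-line human tumour panel. Dose-response curves were run only for ligands active in the initial 10 µM screen. GI50 (concentration giving 50% of maximal inhibition of proliferation) and TGI (concentration giving total growth inhibition) were derived from these curves.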

A498 = test: Growth inhibition of human A498 cells assessed as cell growth at 0.1 uM incubated for 48 hrs by sulforhodamine B assay relative to control; conditions: read-out: Activity; summary of the method: as §1
OVCAR-5 [16] = test: Growth inhibition of human OVCAR-5 cells assessed as cell growth at 0.01 uM incubated for 48 hrs by sulforhodamine B assay relative to control; conditions: read-out: Activity
OVCAR-5 [17] = test: Growth inhibition of human OVCAR-5 cells assessed as cell growth at 0.1 uM incubated for 48 hrs by sulforhodamine B assay relative to control; conditions: read-out: Activity
COLO 205 [18] = test: Growth inhibition of human COLO 205 cells assessed as cell growth at 100 uM incubated for 48 hrs by sulforhodamine B assay relative to control; conditions: read-out: Activity; summary of the method: as §1
UACC-62 [19] = test: Growth inhibition of human UACC-62 cells assessed as cell growth at 1 uM incubated for 48 hrs by sulforhodamine B assay relative to control; conditions: read-out: Activity
HCT-116 [20] = test: Growth inhibition of human HCT-116 cells assessed as cell growth at 100 uM incubated for 48 hrs by sulforhodamine B assay relative to control; conditions: read-out: Activity
CAKI-1 = test: Growth inhibition of human CAKI-1 cells assessed as cell growth at 100 uM incubated for 48 hrs by sulforhodamine B assay relative to control; conditions: read-out: Activity; summary of the method: as §1

Nc1c(C(=O)Nc2ccccc2)sc2nc3c(cc12)CN(Cc1ccccc1)CC3
growth at 0.1 µM (COLO 205 [1]): 94%
growth at 0.1 µM (K562 [2]): 99%
growth at 1 µM (SNB-19 [3]): 88%
growth at 0.01 µM (Malme-3M): 87%
GI50 (MDA-MB-435 [4]): 3.43 µM
TGI (MDA-MB-435 [4]): 71.6 µM
CC50 (MDA-MB-435 [4]): > 100 µM
growth at 0.1 µM (IGROV-1): 98%
growth at 1 µM (TK-10): 100%
growth at 0.1 µM (SK-OV-3 [5]): 93%
GI50 (Hs-578T): 2.07 µM
TGI (Hs-578T): 7.55 µM
CC50 (Hs-578T): > 100 µM
growth at 1 µM (MDA-MB-435 [6]): 68%
growth at 100 µM (SK-OV-3 [7]): 5%
growth at 0.01 µM (K562 [8]): 98%
growth at 1 µM (SN12C [9]): 87%
GI50 (CCRF-CEM): 50.3 µM
LC50 (CCRF-CEM): > 100 µM
TGI (CCRF-CEM): > 100 µM
growth at 0.01 µM (SF-268): 91%
growth at 0.01 µM (SN12C [10]): 94%
GI50 (ACHN [11]): 5.5 µM
TGI (ACHN [11]): > 100 µM
CC50 (ACHN [11]): > 100 µM
growth at 0.1 µM (UACC-62 [12]): 92%
growth at 100 µM (HOP-62): -24%
GI50 (MOLT-4): 31.3 µM
TGI (MOLT-4): > 100 µM
CC50 (MOLT-4): > 100 µM
growth at 1 µM (PC-3): 89%
growth at 0.1 µM (HCC 2998): 97%
growth at 0.01 µM (NCI-H460): 101%
growth at 100 µM (SNB-19 [13]): 25%
growth at 0.01 µM (ACHN [14]): 101%
GI50 (HCT-116 [15]): 11 µM
LC50 (concentration killing 50% of cells) (HCT-116 [15]): > 100 µM
TGI (HCT-116 [15]): > 100 µM
growth at 1 µM (UACC-257): 84%
GI50 (OVCAR-3): 11.4 µM
TGI (OVCAR-3): > 100 µM
CC50 (OVCAR-3): > 100 µM
growth at 0.1 µM (A498): 82%
growth at 0.01 µM (OVCAR-5 [16]): 99%
growth at 0.1 µM (OVCAR-5 [17]): 92%
growth at 100 µM (COLO 205 [18]): 23%
growth at 1 µM (UACC-62 [19]): 89%
growth at 100 µM (HCT-116 [20]): 17%
growth at 100 µM (CAKI-1): 36%

Cc1cccc(NC(=O)c2sc3nc4c(cc3c2N)C(=O)CCC4)c1
growth at 0.1 µM (COLO 205 [1]): 78%
growth at 0.1 µM (K562 [2]): 44%
growth at 1 µM (SNB-19 [3]): 33%
growth at 0.01 µM (Malme-3M): 91%
GI50 (MDA-MB-435 [4]): 0.0297 µM
TGI (MDA-MB-435 [4]): 0.115 µM
CC50 (MDA-MB-435 [4]): 0.681 µM
growth at 0.1 µM (IGROV-1): 86%
growth at 1 µM (TK-10): 45%
growth at 0.1 µM (SK-OV-3 [5]): 73%
GI50 (Hs-578T): 0.256 µM
TGI (Hs-578T): 40.9 µM
CC50 (Hs-578T): > 100 µM
growth at 1 µM (MDA-MB-435 [6]): -61%
growth at 100 µM (SK-OV-3 [7]): -16%
growth at 0.01 µM (K562 [8]): 97%
growth at 1 µM (SN12C [9]): 42%
LC50 (CCRF-CEM): > 100 µM
TGI (CCRF-CEM): > 100 µM
growth at 0.01 µM (SF-268): 99%
growth at 0.01 µM (SN12C [10]): 95%
GI50 (ACHN [11]): 0.0224 µM
TGI (ACHN [11]): ≥ 100 µM
CC50 (ACHN [11]): > 100 µM
growth at 0.1 µM (UACC-62 [12]): 72%
growth at 100 µM (HOP-62): 1%
TGI (MOLT-4): > 100 µM
CC50 (MOLT-4): > 100 µM
growth at 1 µM (PC-3): 29%
growth at 0.1 µM (HCC 2998): 80%
growth at 0.01 µM (NCI-H460): 104%
growth at 100 µM (SNB-19 [13]): -74%
growth at 0.01 µM (ACHN [14]): 90%
GI50 (HCT-116 [15]): 0.28 µM
LC50 (concentration killing 50% of cells) (HCT-116 [15]): > 100 µM
TGI (HCT-116 [15]): > 100 µM
growth at 1 µM (UACC-257): 53%
GI50 (OVCAR-3): 0.256 µM
TGI (OVCAR-3): 1.66 µM
CC50 (OVCAR-3): ≥ 100 µM
growth at 0.1 µM (A498): 32%
growth at 0.01 µM (OVCAR-5 [16]): 96%
growth at 0.1 µM (OVCAR-5 [17]): 86%
growth at 100 µM (COLO 205 [18]): -8%
growth at 1 µM (UACC-62 [19]): 29%
growth at 100 µM (HCT-116 [20]): 10%
growth at 100 µM (CAKI-1): -22%
